Measurements from ChEMBL document CHEMBL1121364, “Nucleoside conjugates as potential antitumor agents. 3. Synthesis and antitumor activity of 1-(beta-D-arabinofuranosyl)cytosine conjugates of corticosteroids” (1980).

Legend:
L1210 [1] = test: Antitumor activity in mice with intraperitoneal implanted L1210 lymphoid leukemia at the dose 9.2 and 14.5 mg/kg/day x 5 was determined as weight change (g/mouse) on 8th day; type: functional
Method in brief: (§1)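 Female C3D2F1/J mice (C3H/HeJ × DBA/2J), groups of six to eight, average weight 25 g. Each mouse got 1 × 10^6 L1210 ascites cells ip, taken from DBA/2Ha donor mice bearing 3-5 day tumors. Compound was dissolved in 0.154 N NaOH and neutralized with 0.154 N HCl (final 0.9% NaCl). Dosed ip daily ×5, starting 24 h after implant. Recorded body weight change on day 8, survival range, median survival and 30-day survivors. ILS = (T/C − 1) × 100.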

L1210 [2] = test: Antitumor activity in the mice with intraperitoneal implanted L1210 lymphoid leukemia at the dose of 9.2 and 14.5 mg/kg/day x 5 was determined as mean survival of treated group compared to untreated; 12/11; type: functional, Mus musculus
L1210 [3] = test: Antitumor activity in the mice with intraperitoneal implanted L1210 lymphoid leukemia at the dose 17.7 and 27.7 mg/kg/day x 5 was determined as Survival time in days; Range is 7-17 days; type: functional, Mus musculus; method in brief: as §1
L1210 [4] = test: Antitumor activity in the mice with intraperitoneal implanted L1210 lymphoid leukemia at the dose 17.7 and 27.7 mg/kg/day x 5 was determined as percentage increase in the life span as compared with control tumor bearers; type: functional, Mus musculus; method in brief: as §1
L1210 [5] = test: Antitumor activity in the mice with intraperitoneal implanted L1210 lymphoid leukemia at the dose 9.2 and 14.5 mg/kg/day x 5 was determined and number of animals survived on 30 th day were reported; 0/6; type: functional, Mus musculus
Method in brief: (§2)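 C3D2F1/J female mice (C3H/HeJ female × DBA/2J male), groups of six to eight, average weight 25 g. Inoculated ip with 1 × 10^6 L1210 ascites cells taken from DBA/2Ha donor mice bearing 3-5 day old tumors. Compounds were dissolved in 0.154 N NaOH, neutralized with 0.154 N HCl (final 0.9% NaCl), and given ip daily for 5 days from 24 h post-implant. Median survival T/C; ILS = (T/C − 1) × 100; 30-day survivors counted.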

L1210 [6] = test: Antitumor activity in the mice with intraperitoneal implanted L1210 lymphoid leukemia at the dose 17.7 and 27.7 mg/kg/day x 5 was determined and number of animals survived on 30 th day were reported; 0/8; type: functional, Mus musculus; method in brief: as §1
L1210 [7] = test: Antitumor activity in the mice with intraperitoneal implanted L1210 lymphoid leukemia at the dose 9.2 and 14.5 mg/kg/day x 5 was determined as percentage increase in the life span as compared with control tumor bearers; type: functional, Mus musculus; method in brief: as §2
L1210 [8] = test: Antitumor activity in the mice with intraperitoneal implanted L1210 lymphoid leukemia at the dose of 17.7 and 27.7 mg/kg/day x 5 was determined as mean survival of treated group compared to untreated; 10.5/9.5; type: functional, Mus musculus; method in brief: as §2
L1210 [9] = test: Antitumor activity in mice with intraperitoneal implanted L1210 lymphoid leukemia at the dose 17.7 and 27.7 mg/kg/day x 5 was determined as weight change (g/mouse) on 8th day; type: functional; method in brief: as §1
L1210 [10] = test: Antitumor activity in the mice with intraperitoneal implanted L1210 lymphoid leukemia at the dose 9.2 and 14.5 mg/kg/day x 5 was determined as Survival time in days; Range is 12-16 days; type: functional, Mus musculus; method in brief: as §2
L1210 [11] = test: Antitumor activity in the mice with intraperitoneal implanted L1210 lymphoid leukemia at the dose 25 mg/kg/day x 5 was determined and number of animals survived on 30 th day were reported; 0/8; type: functional, Mus musculus; method in brief: as §1
L1210 [12] = test: Antitumor activity in mice with intraperitoneal implanted L1210 lymphoid leukemia at the dose 50 mg/kg/day x 5 was determined as weight change (g/mouse) on 8th day; type: functional
Method in brief: (§3)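 C3D2F1/J female mice (C3H/HeJ × DBA/2J), groups of six to eight, average 25 g, inoculated ip with 1 × 10^6 L1210 ascites cells taken from DBA/2Ha donor mice carrying 3-5 day tumors. Compound dissolved in 0.154 N NaOH, then neutralized with 0.154 N HCl to give 0.9% NaCl. Given ip daily for 5 consecutive days starting 24 h after implantation. Body weight change per mouse recorded on day 8.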

L1210 [13] = test: Antitumor activity in mice with intraperitoneal implanted L1210 lymphoid leukemia at the dose 100 mg/kg/day x 5 was determined as weight change (g/mouse) on 8th day; type: functional; method in brief: as §3
L1210 [14] = test: Antitumor activity in the mice with intraperitoneal implanted L1210 lymphoid leukemia at the dose 25 mg/kg/day x 5 was determined as Survival time in days; Range is 14-27 days; type: functional, Mus musculus; method in brief: as §1
L1210 [15] = test: Antitumor activity in mice with intraperitoneal implanted L1210 lymphoid leukemia at the dose 25 mg/kg/day x 5 was determined as weight change (g/mouse) on 8th day; type: functional; method in brief: as §3
L1210 [16] = test: Antitumor activity in the mice with intraperitoneal implanted L1210 lymphoid leukemia at the dose 50 mg/kg/day x 5 was determined and number of animals survived on 30 th day were reported; 0/8; type: functional, Mus musculus; method in brief: as §1
L1210 [17] = test: Antitumor activity in the mice with intraperitoneal implanted L1210 lymphoid leukemia at the dose 25 mg/kg/day x 5 was determined as percentage increase in the life span as compared with control tumor bearers; type: functional; conditions: Mus musculus, L1210, ip; method in brief: as §1
L1210 [18] = test: Antitumor activity in the mice with intraperitoneal implanted L1210 lymphoid leukemia at the dose of 25 mg/kg/day x 5 was determined as mean survival of treated group compared to untreated; 18/9.5; type: functional, Mus musculus; method in brief: as §2
L1210 [19] = test: Antitumor activity in mice with intraperitoneal implanted L1210 lymphoid leukemia at the dose 75 mg/kg/day x 5 was determined as weight change (g/mouse) on 8th day; type: functional; method in brief: as §3
L1210 [20] = test: Antitumor activity in the mice with intraperitoneal implanted L1210 lymphoid leukemia at the dose 50 mg/kg/day x 5 was determined as percentage increase in the life span as compared with control tumor bearers; type: functional; conditions: Mus musculus, L1210, ip; method in brief: as §2
L1210 [21] = test: Antitumor activity in the mice with intraperitoneal implanted L1210 lymphoid leukemia at the dose of 100 mg/kg/day x 5 was determined as median survival of treated group compared to untreated; 16/11
L1210 [22] = test: Antitumor activity in the mice with intraperitoneal implanted L1210 lymphoid leukemia at the dose 75 mg/kg/day x 5 was determined and number of animals survived on 30 th day were reported; 3/8; type: functional, Mus musculus; method in brief: as §2
L1210 [23] = test: Antitumor activity in the mice with intraperitoneal implanted L1210 lymphoid leukemia at the dose 100 mg/kg/day x 5 was determined as percentage increase in the life span as compared with control tumor bearers; type: functional; conditions: Mus musculus, L1210, ip; method in brief: as §1
L1210 [24] = test: Antitumor activity in the mice with intraperitoneal implanted L1210 lymphoid leukemia at the dose 18.7 and 26.6 mg/kg/day x 5 was determined and number of animals survived on 30 th day were reported; 0/8; type: functional, Mus musculus; method in brief: as §1
L1210 [25] = test: Antitumor activity in the mice with intraperitoneal implanted L1210 lymphoid leukemia at the dose 100 mg/kg/day x 5 was determined as Survival time in days; Range is 10-16 days; type: functional, Mus musculus; method in brief: as §1
L1210 [26] = test: Antitumor activity in the mice with intraperitoneal implanted L1210 lymphoid leukemia at the dose 9.2 and 13.2 mg/kg/day x 5 was determined as percentage increase in the life span as compared with control tumor bearers; type: functional, Mus musculus; method in brief: as §2
L1210 [27] = test: Antitumor activity in the mice with intraperitoneal implanted L1210 lymphoid leukemia at the dose of 50 mg/kg/day x 5 was determined as mean survival of treated group compared to untreated; 20.5/8.5; type: functional, Mus musculus
L1210 [28] = test: Antitumor activity in the mice with intraperitoneal implanted L1210 lymphoid leukemia at the dose of 75 mg/kg/day x 5 was determined as mean survival of treated group compared to untreated; 28.5/9.5; type: functional, Mus musculus
L1210 [29] = test: Antitumor activity in the mice with intraperitoneal implanted L1210 lymphoid leukemia at the dose 9.2 and 13.2 mg/kg/day x 5 was determined as Survival time in days; Range is 13-24 days; type: functional, Mus musculus; method in brief: as §2
L1210 [30] = test: Antitumor activity in the mice with intraperitoneal implanted L1210 lymphoid leukemia at the dose 50 mg/kg/day x 5 was determined as Survival time in days; Range is 14-23 days; type: functional, Mus musculus; method in brief: as §1
L1210 [31] = test: Antitumor activity in the mice with intraperitoneal implanted L1210 lymphoid leukemia at the dose 75 mg/kg/day x 5 was determined as Survival time in days; Range is 18-37 days; type: functional, Mus musculus; method in brief: as §2
L1210 [32] = test: Antitumor activity in the mice with intraperitoneal implanted L1210 lymphoid leukemia at the dose 75 mg/kg/day x 5 was determined as percentage increase in the life span as compared with control tumor bearers; type: functional; conditions: Mus musculus, L1210, ip; method in brief: as §2
L1210 [33] = test: In Vitro evaluation for the antiproliferative activity by observing the growth inhibition of L1210 lymphoid leukemia cells in culture at 72 hour; type: functional, Mus musculus
Method in brief: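 Growth of L1210 lymphoid leukemia cells in culture measured by Trypan blue exclusion of viable cells after 72 h of drug exposure. ED50 is the concentration giving 50% growth inhibition. In some runs the compound was first preincubated in medium at 37 °C for 24 or 48 h before the assay.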

L1210 [34] = test: Antitumor activity in the mice with intraperitoneal implanted L1210 lymphoid leukemia at the dose 18.7 and 26.6 mg/kg/day x 5 was determined as percentage increase in the life span as compared with control tumor bearers; type: functional, Mus musculus; method in brief: as §1
L1210 [35] = test: Antitumor activity in the mice with intraperitoneal implanted L1210 lymphoid leukemia at the dose 100 mg/kg/day x 5 was determined and number of animals survived on 30 th day were reported; 0/6; type: functional, Mus musculus; method in brief: as §1
L1210 [36] = test: Antitumor activity in the mice with intraperitoneal implanted L1210 lymphoid leukemia at the dose 9.2 and 13.2 mg/kg/day x 5 was determined and number of animals survived on 30 th day were reported; 0/6; type: functional, Mus musculus; method in brief: as §2

For `C[C@]12CCC(=O)C=C1CC[C@H]1[C@@H]3CC[C@](O)(C(=O)CO)[C@@]3(C)C[C@H](O)[C@@]12F.Nc1ccn([C@@H]2O[C@H](CO)[C@@H](O)[C@@H]2O)c(=O)n1`, the Weight change (L1210 [1]) was -4.47 g mouse-1, the T/C (L1210 [2]) was 12 and the Survival time (L1210 [3]) was 7 days. It also gave an ILS (L1210 [4]) of 11%, a Survivors (L1210 [5]) of 0 and a Survivors (L1210 [6]) of 0. For the same molecule, the ILS (L1210 [7]) was 9%, the T/C (L1210 [8]) was 10.5 and the Weight change (L1210 [9]) was -3.48 g mouse-1. It also gave a Survival time (L1210 [10]) of 12 days.
`C[C@]12CCC(=O)C=C1CC[C@@H]1[C@@H]2CC[C@@]2(C)[C@H]1CC[C@]2(O)C(=O)COP(=O)(O)OC[C@H]1O[C@@H](n2ccc(N)nc2=O)[C@@H](O)[C@@H]1O` gave a Survivors (L1210 [11]) of 0, a Weight change (L1210 [12]) of -2.5 g mouse-1 and a Weight change (L1210 [13]) of -3.82 g mouse-1. It also gave a Survival time (L1210 [14]) of 14 days, a Weight change (L1210 [15]) of 1.55 g mouse-1 and a Survivors (L1210 [16]) of 0. It also gave an ILS at 25 mg/kg/day (L1210 [17]) of 90%, a T/C (L1210 [18]) of 18 and a Weight change (L1210 [19]) of 0.46 g mouse-1. The ILS at 50 mg/kg/day (L1210 [20]) was 141%, the T/C (L1210 [21]) was 16 and the Survivors (L1210 [22]) was 3. The ILS at 100 mg/kg/day (L1210 [23]) was 46%, the Survivors (L1210 [24]) was 0 and the Survival time (L1210 [25]) was 10 days. The ILS (L1210 [26]) was 59%, the T/C (L1210 [27]) was 20.5 and the T/C (L1210 [28]) was 28.5. For the same molecule, the Survival time (L1210 [29]) was 13 days, the Survival time (L1210 [30]) was 14 days and the Survival time (L1210 [31]) was 18 days. For the same molecule, the ILS at 75 mg/kg/day (L1210 [32]) was 200%, the “ED 50” value (L1210 [33]) was 0.08 µM and the ILS (L1210 [34]) was 77%. It also gave a Survivors (L1210 [35]) of 0 and a Survivors (L1210 [36]) of 0.
